Measured values reported in ChEMBL document CHEMBL3352599, “Radiosynthesis and biological evaluation of a novel enoyl-ACP reductase inhibitor for Staphylococcus aureus” (Eur J Med Chem, 2014).
≈ marks a conversion by molar mass, not a printed value.

Key:
Mus musculus [1] = assay: Volume of distribution at steady state in Swiss Webster mouse at 10 mg/kg, iv by LC/MS/MS analysis; format: ADME, organism-based; set-up: dose 10 mg/kg, route intravenous; conditions: in vivo
In short: (§1)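 Healthy Swiss Webster mice received a single dose, either 10 mg/kg iv or 40 mg/kg sc. Blood was drawn at 5, 15 and 30 min and 1, 2, 4, 7 and 24 h (n = 3). Each mouse gave two consecutive samples, retro-orbital then cardiac puncture, into EDTA. Plasma was deproteinized with acetonitrile and analysed by LC-MS/MS. Parameters came from noncompartmental analysis. sc bioavailability was calculated after dose normalization.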

[2] = Bioavailability in Swiss Webster mouse at 40 mg/kg, sc by LC/MS/MS analysis; format: ADME, organism-based; conditions: in vivo; in short: as §1
Mus musculus [3] = assay: Apparent volume of distribution in Swiss Webster mouse at 10 mg/kg, iv by LC/MS/MS analysis; format: ADME, organism-based; set-up: dose 10 mg/kg, route intravenous; conditions: in vivo; in short: as §1
[4] = AUC (0 to infinity) in Swiss Webster mouse at 40 mg/kg, sc by LC/MS/MS analysis; format: ADME, organism-based; set-up: time infinity, dose 40 mg/kg, route subcutaneous; conditions: plasma; in short: as §1
[5] = Mean residence time in Swiss Webster mouse at 40 mg/kg, sc by LC/MS/MS analysis; format: ADME, organism-based; set-up: dose 40 mg/kg, route subcutaneous; conditions: in vivo; in short: as §1
[6] = Half life in Swiss Webster mouse at 40 mg/kg, sc by LC/MS/MS analysis; format: ADME, organism-based; set-up: dose 40 mg/kg, route subcutaneous; conditions: in vivo; in short: as §1
Staphylococcus aureus [7] = assay: Antibacterial activity against methicillin-resistant Staphylococcus aureus BAA1762 infected in Swiss Webster systemic infection model assessed as survival rate at 100 mg/kg, sc administered 1 hr post infection on day 0, day 1 and 2 with 24 hrs dosing interval and measured for additional 4 days (reference value: 0%); format: functional; conditions: route subcutaneous
In short: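 Mice made neutropenic with ip cyclophosphamide (150 mg/kg day −4, 100 mg/kg day −1). MRSA grown in Mueller Hinton broth at 37 °C to mid-log, washed and diluted in BHI, then given ip at 2×10^7 cells. Compound in ethanol/PEG-400/saline (40/20/40) given sc once daily for 3 days. Vehicle-treated infected controls. Survival checked twice daily for 7 days.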

Staphylococcus aureus [8] = assay: Antibacterial activity against methicillin-resistant Staphylococcus aureus BAA1762 infected in Swiss Webster thigh infection model assessed as remaining bacterial burden at 40 mg/kg, sc administered 1 hr post challenge (reference value: 9 log10 CFU); conditions: route subcutaneous
Staphylococcus aureus [9] = assay: Antibacterial activity against methicillin-resistant Staphylococcus aureus BAA1762 infected in Swiss Webster thigh infection model assessed as remaining bacterial burden at 100 mg/kg, sc administered 1 hr post challenge (reference value: 9 log10 CFU); conditions: route subcutaneous
[10] = Tmax in Swiss Webster mouse at 10 mg/kg, iv by LC/MS/MS analysis; format: ADME, organism-based; set-up: dose 10 mg/kg, route intravenous; conditions: in vivo; in short: as §1
[11] = Cmax in Swiss Webster mouse at 10 mg/kg, iv by LC/MS/MS analysis; format: ADME, organism-based; set-up: dose 10 mg/kg, route intravenous; conditions: in vivo; in short: as §1
[12] = Ratio of AUC for Swiss Webster mouse at 40 mg/kg, sc to MIC for methicillin-resistant Staphylococcus aureus BAA1762; conditions: route subcutaneous
In short: (§2)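 Healthy Swiss Webster mice were given a single dose, iv at 10 mg/kg or sc at 40 mg/kg. Blood was taken at 5, 15 and 30 min and 1, 2, 4, 7 and 24 h (n = 3), with EDTA as anticoagulant. Plasma was protein-precipitated with acetonitrile and analysed by LC-MS/MS. AUC0-∞ (h*μg/mL) came from noncompartmental analysis and was divided by MIC (μg/mL).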

[13] = Half life in Swiss Webster mouse at 10 mg/kg, iv by LC/MS/MS analysis; format: ADME, organism-based; set-up: dose 10 mg/kg, route intravenous; conditions: in vivo; in short: as §1
Staphylococcus aureus [14] = assay: Antibacterial activity against Staphylococcus aureus; format: functional
[15] = Ratio of AUC for Swiss Webster mouse at 10 mg/kg, iv to MIC for methicillin-resistant Staphylococcus aureus BAA1762; in short: as §2
[16] = Clearance at steady state in Swiss Webster mouse at 10 mg/kg, iv by LC/MS/MS analysis; format: ADME, organism-based; set-up: dose 10 mg/kg, route intravenous; conditions: in vivo; in short: as §1
[17] = Mean residence time in Swiss Webster mouse at 10 mg/kg, iv by LC/MS/MS analysis; format: ADME, organism-based; set-up: dose 10 mg/kg, route intravenous; conditions: in vivo; in short: as §1
[18] = AUC (0 to infinity) in Swiss Webster mouse at 10 mg/kg, iv by LC/MS/MS analysis; format: ADME, organism-based; set-up: time infinity, dose 10 mg/kg, route intravenous; conditions: plasma; in short: as §1
[19] = Cmax in Swiss Webster mouse at 40 mg/kg, sc by LC/MS/MS analysis; format: ADME, organism-based; set-up: dose 40 mg/kg, route subcutaneous; conditions: in vivo; in short: as §1

## CCCCCCc1ccc(Oc2ccccc2C#N)c(O)c1
Mus musculus [1]
  Vdss: 475.6 mL
[2]
  bioavailability: 69%
Mus musculus [3]
  Vz: 704.1 mL
[4]
  AUC(0-inf): 1770 ng·h/mL
[5]
  MRT: 6.47 h
[6]
  half-life: 370 min
Staphylococcus aureus [7]
  survival at 100 mg/kg: 50%
Staphylococcus aureus [8]
  log10 CFU: 7
Staphylococcus aureus [9]
  log10 CFU: 6
[10]
  Tmax: 4.8 min
[11]
  Cmax: 840 ng/mL
[12]
  RatioAUC/MIC: 3.54
[13]
  half-life: 60.6 min
Staphylococcus aureus [14]
  MIC: 0.5 µg/mL (≈ 1.69 µM)
[15]
  RatioAUC/MIC: 1.28
[16]
  clearance: 7.31 mL/min
[17]
  MRT: 39 min
[18]
  AUC(0-inf): 640 ng·h/mL
[19]
  Cmax: 280 ng/mL
